# Measurements published in ChEMBL document CHEMBL3808334, “Synthesis and in vitro evaluation of novel triazine analogues as anticancer agents and their interaction studies with bovine serum albumin” (Eur J Med Chem, 2016).
# How the values were obtained:
# Assay type in all cases: functional
# T47D [1] = assay: Growth inhibition of human T47D cells assessed as cell growth at 10^-5 M incubated for 48 hrs by sulforhodamine B assay; settings: read-out: Activity
# T47D [2] = assay: Growth inhibition of human T47D cells incubated for 48 hrs by sulforhodamine B assay
# Procedure, shortened: (§1)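 Cells were plated at 5,000–40,000 per well according to doubling time and preincubated 24 h at 37 °C in 5% CO2; time-zero plates were then TCA-fixed. Five concentrations (10-fold or ½-log dilutions, DMSO stock) were incubated 48 h. Cells were TCA-fixed, stained with 0.4% SRB and read at 515 nm. GI50 was taken where [(Ti−Tz)/(C−Tz)]×100 = 50.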
# [3] = Growth inhibition of human DU145 cells assessed as cell growth at 10^-8 M incubated for 48 hrs by sulforhodamine B assay; settings: DU-145, 48 h, read-out: Activity
# Procedure, shortened: (§2)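 Cells seeded at 5,000–40,000/well according to doubling time and preincubated 24 h at 37 °C, 5% CO2. Time-zero plates were TCA-fixed. DMSO concentrate was diluted in medium with 50 µg/ml gentamicin to give five concentrations (10-fold or ½ log steps), then exposed 48 h. Cells were TCA-fixed, stained with 0.4% SRB and read at 515 nm. Percent growth was taken against time-zero and control; GI50, TGI and LC50 derived.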
# 786-0 [4] = assay: Growth inhibition of human 786-0 cells incubated for 48 hrs by sulforhodamine B assay; settings: 786-0, 48 h
# Procedure, shortened: (§3)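 Five-dose assay: five concentrations from 10-fold or ½-log serial dilutions. Cells are plated at 5,000–40,000 per well according to doubling time, grown 24 h, then exposed 48 h at 37 °C, 5% CO₂. Fixed with cold 50% TCA (final addition) for 60 min at 4 °C and stained with 0.4% SRB in 1% acetic acid. Bound dye is solubilized in 10 mM Tris base and read at 515 nm. GI₅₀ is where [(Ti−Tz)/(C−Tz)]×100 = 50, with a time-zero plate as Tz.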
# [5] = Growth inhibition of human HCT116 cells assessed as cell growth at 10^-4 M incubated for 48 hrs by sulforhodamine B assay; settings: HCT-116, 48 h, read-out: Activity; procedure, shortened: as §2
# KM12 = assay: Growth inhibition of human KM12 cells assessed as cell growth at 10 uM incubated for 48 hrs by sulforhodamine B assay; settings: KM12, 48 h, read-out: Activity
# [6] = Growth inhibition of human COLO205 cells assessed as cell growth at 10^-4 M incubated for 48 hrs by sulforhodamine B assay; settings: COLO 205, 48 h, read-out: Activity; procedure, shortened: as §2
# [7] = Growth inhibition of human TK10 cells assessed as cell growth at 10^-7 M incubated for 48 hrs by sulforhodamine B assay; settings: TK-10, 48 h, read-out: Activity
# MCF7 = assay: Growth inhibition of human MCF7 cells assessed as cell growth at 10^-6 M incubated for 48 hrs by sulforhodamine B assay; settings: MCF7, 48 h, read-out: Activity
# [8] = Growth inhibition of human SNB75 cells incubated for 48 hrs by sulforhodamine B assay; settings: SNB-75, 48 h; procedure, shortened: as §1
# [9] = Growth inhibition of human Hs 578T cells assessed as cell growth at 10^-7 M incubated for 48 hrs by sulforhodamine B assay; settings: read-out: Activity
# [10] = Growth inhibition of human HCC2998 cells assessed as cell growth at 10^-7 M incubated for 48 hrs by sulforhodamine B assay; settings: HCC 2998, 48 h, read-out: Activity; procedure, shortened: as §2
# [11] = Growth inhibition of human HCT116 cells assessed as cell growth at 10^-6 M incubated for 48 hrs by sulforhodamine B assay; settings: HCT-116, 48 h, read-out: Activity; procedure, shortened: as §2
# A498 = assay: Growth inhibition of human A498 cells assessed as cell growth at 10^-5 M incubated for 48 hrs by sulforhodamine B assay; settings: A498, 48 h, read-out: Activity; procedure, shortened: as §3
# [12] = Growth inhibition of human SNB19 cells assessed as cell growth at 10^-8 M incubated for 48 hrs by sulforhodamine B assay; settings: SNB-19, 48 h, read-out: Activity
# [13] = Growth inhibition of human IGROV1 cells assessed as cell growth at 10 uM incubated for 48 hrs by sulforhodamine B assay; settings: IGROV-1, 48 h, read-out: Activity
# ACHN = assay: Growth inhibition of human ACHN cells assessed as cell growth at 10 uM incubated for 48 hrs by sulforhodamine B assay; settings: read-out: Activity
# Procedure, shortened: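 One-dose screen at 10 µM final. Cells are plated at 5,000–40,000 per well according to doubling time and preincubated 24 h at 37 °C, 5% CO₂. Compound (DMSO stock diluted in medium with 50 µg/ml gentamicin) is then added for 48 h. Growth percent is read by sulforhodamine B staining, absorbance at 515 nm.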
# NCI-H460 = assay: Growth inhibition of human NCI-H460 cells assessed as cell growth at 10^-8 M incubated for 48 hrs by sulforhodamine B assay; settings: NCI-H460, 48 h, read-out: Activity
# [14] = Growth inhibition of human UO31 cells assessed as cell growth at 10^-5 M incubated for 48 hrs by sulforhodamine B assay; settings: UO-31, 48 h, read-out: Activity
# [15] = Growth inhibition of human RPMI8226 cells assessed as cell growth at 10^-5 M incubated for 48 hrs by sulforhodamine B assay; settings: RPMI-8226, 48 h, read-out: Activity
# [16] = Growth inhibition of human SF295 cells assessed as cell growth at 10^-4 M incubated for 48 hrs by sulforhodamine B assay; settings: SF-295, 48 h, read-out: Activity
# SK-MEL-28 = assay: Growth inhibition of human SK-MEL-28 cells assessed as cell growth at 10^-5 M incubated for 48 hrs by sulforhodamine B assay; settings: SK-MEL-28, 48 h, read-out: Activity
# T47D [17] = assay: Growth inhibition of human T47D cells assessed as cell growth at 10^-6 M incubated for 48 hrs by sulforhodamine B assay; settings: read-out: Activity
# 786-0 [18] = assay: Growth inhibition of human 786-0 cells assessed as cell growth at 10^-4 M incubated for 48 hrs by sulforhodamine B assay; settings: 786-0, 48 h, read-out: Activity; procedure, shortened: as §3
# [19] = Growth inhibition of human SF539 cells assessed as cell growth at 10 uM incubated for 48 hrs by sulforhodamine B assay; settings: SF-539, 48 h, read-out: Activity
# [20] = Growth inhibition of human UACC62 cells assessed as cell growth at 10^-7 M incubated for 48 hrs by sulforhodamine B assay; settings: UACC-62, 48 h, read-out: Activity
# [21] = Growth inhibition of human OVCAR4 cells assessed as cell growth at 10^-6 M incubated for 48 hrs by sulforhodamine B assay; settings: OVCAR-4, 48 h, read-out: Activity
# [22] = read-out: LC50 (the source's name)
# [23] = read-out: pLC50 (the source's name) (converted)
structure (smiles),measurement,setting,value
Clc1ccc(-c2nc(Nc3ccc(-c4nc5ccccc5[nH]4)cc3)nc(N3CCOCC3)n2)cc1,growth at 10 µM,T47D [1],-62%
same,GI50,T47D [2]; read-out: GI50,376 nM
same,TGI,T47D [2]; read-out: TGI,1.72 µM
same,GI50,T47D [2]; read-out: pGI50 (converted),380 nM
same,TGI,T47D [2]; read-out: pTGI (converted),1.74 µM
same,growth at 0.01 µM,[3],101%
same,GI50,786-0 [4]; read-out: GI50,177 nM
same,TGI,786-0 [4]; read-out: TGI,348 nM
same,GI50,786-0 [4]; read-out: pGI50 (converted),178 nM
same,TGI,786-0 [4]; read-out: pTGI (converted),347 nM
same,growth at 100 µM,[5],-34%
same,growth at 10 µM,KM12,-91.3%
same,growth at 100 µM,[6],-44%
same,growth at 0.1 µM,[7],92%
same,growth at 1 µM,MCF7,-39%
same,GI50,[8]; read-out: GI50,1750 nM
same,TGI,[8]; read-out: TGI,3.25 µM
same,GI50,[8]; read-out: pGI50 (converted),1740 nM
same,TGI,[8]; read-out: pTGI (converted),3.24 µM
same,growth at 0.1 µM,[9],87%
same,growth at 0.1 µM,[10],93%
same,growth at 1 µM,[11],-80%
same,growth at 10 µM,A498,-83%
same,growth at 0.01 µM,[12],102%
same,growth at 10 µM,[13],-71.2%
same,growth at 10 µM,ACHN,-90.6%
same,growth at 0.01 µM,NCI-H460,101%
same,growth at 10 µM,[14],-86%
same,growth at 10 µM,[15],-51%
same,growth at 100 µM,[16],-10%
same,growth at 10 µM,SK-MEL-28,-81%
same,growth at 1 µM,T47D [17],19%
same,growth at 100 µM,786-0 [18],-21%
same,growth at 10 µM,[19],-92.7%
same,growth at 0.1 µM,[20],93%
same,growth at 1 µM,[21],52%
c1ccc2[nH]c(-c3ccc(Nc4nc(N5CCCCC5)nc(N5CCOCC5)n4)cc3)nc2c1,growth at 10 µM,T47D [1],-46%
same,GI50,T47D [2]; read-out: GI50,1960 nM
same,CC50,T47D [2]; [22],> 100 µM
same,TGI,T47D [2]; read-out: TGI,4.58 µM
same,GI50,T47D [2]; read-out: pGI50 (converted),1950 nM
same,CC50,T47D [2]; [23],> 100 µM
same,TGI,T47D [2]; read-out: pTGI (converted),4.57 µM
same,growth at 0.01 µM,[3],102%
same,GI50,786-0 [4]; read-out: GI50,1540 nM
same,CC50,786-0 [4]; [22],6.68 µM
same,TGI,786-0 [4]; read-out: TGI,3210 nM
same,GI50,786-0 [4]; read-out: pGI50 (converted),1550 nM
same,CC50,786-0 [4]; [23],6.61 µM
same,TGI,786-0 [4]; read-out: pTGI (converted),3240 nM
same,growth at 100 µM,[5],-75%
same,growth at 10 µM,KM12,14.3%
same,growth at 100 µM,[6],-69%
same,growth at 0.1 µM,[7],93%
same,growth at 1 µM,MCF7,87%
same,GI50,[8]; read-out: GI50,2100 nM
same,CC50,[8]; [22],> 100 µM
same,TGI,[8]; read-out: TGI,16.9 µM
same,GI50,[8]; read-out: pGI50 (converted),2090 nM
same,CC50,[8]; [23],> 100 µM
same,TGI,[8]; read-out: pTGI (converted),17 µM
same,growth at 0.1 µM,[9],94%
same,growth at 0.1 µM,[10],105%
same,growth at 1 µM,[11],95%
same,growth at 10 µM,A498,-51%
same,growth at 0.01 µM,[12],101%
same,growth at 10 µM,[13],51.3%
same,growth at 10 µM,ACHN,22.9%
same,growth at 0.01 µM,NCI-H460,101%
same,growth at 10 µM,[14],-35%
same,growth at 10 µM,[15],-19%
same,growth at 100 µM,[16],-56%
same,growth at 10 µM,SK-MEL-28,-57%
same,growth at 1 µM,T47D [17],90%
same,growth at 100 µM,786-0 [18],-87%
same,growth at 10 µM,[19],7.95%
same,growth at 0.1 µM,[20],96%
same,growth at 1 µM,[21],93%
